Active and inactive are the calls of the source. No cut-off for these calls is given here.
Tests used:
[1] = Drug uptake in human HeLa cells at 2 uM after 2 hrs by flow cytometric method; assay type: ADME, cell-based
In short: (§1)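 Cells in 35 mm dishes incubated in RPMI 1640 at 37 °C, 5% CO2, with 2 μM for 2 h or 4 μM for 4 h. Rinsed, trypsinised, pelleted at 400g, resuspended in HBSS. Flow cytometry on 10^4 cells: excitation 640 nm, emission 720–840 nm. Triplicate; mean ± SD of three independent experiments.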

[2] = Drug uptake in mitochondria of human HeLa cells at 2 uM after 2 hrs by Mito-tracker green-based confocal microscopic method; assay type: ADME
In short: (§2)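 Cells on glass-bottom dishes given 2 μM for 2 h or 4 μM for 4 h at 37 °C. After PBS washes, stained in HBSS with 0.2 μM ER-tracker or Mito-tracker green for 15 min at 37 °C. Confocal imaging: trackers excited at 488 nm, emission 500–570 nm; BODIPY excited at 633 nm, emission 650–760 nm.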

[3] = Dark toxicity against human HepG2 cells assessed as decrease in cell viability at 0.0125 to 0.4 uM incubated for 2 hrs by MTT assay; assay type: cell-based; conditions: hepg2, 2 h
In short: (§3)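 Cells seeded at 2 × 10^5 cells mL−1 in 96-well plates 24 h before; incubated with compound (0.4–0.0125 μM or 8–0.5 μM series) in dark 2 h, washed with PBS, re-fed, kept unirradiated. MTT (3 mg mL−1) added, 4 h at 37 °C, DMSO added, absorbance at 490 nm. Mean ± SEM of three independent experiments, each in quadruplicate. HepG2 cells were grown in RPMI 1640 and HeLa in DMEM.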

[4] = tested on: HeLa; experiment: Induction of apoptosis in human HeLa cells assessed as cell shrinkage at 2 uM preincubated in dark for 2 hrs followed by two photon irradiation for 10 mins measured after 3 hrs by bright field microscopic method; assay type: functional, cell-based
In short: (§4)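 HeLa cells given 2 μM for 2 h, rinsed and re-fed. Irradiated with 800 nm laser (400 mW) for 10 min at 37 °C, 5% CO2; dark controls kept unirradiated. After 3 h, stained with PI (50 μg in 1 mL PBS) for 10 min, rinsed. Imaged with PI excited at 488 nm (550–700 nm) and BODIPY at 633 nm (640–735 nm), plus bright field.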

[5] = tested on: HeLa; experiment: Induction of apoptosis in human HeLa cells at 2 uM incubated in dark for 2 hrs measured after 3 hrs by propidium iodide staining-based laser scanning microscopic method; assay type: cell-based; in short: as §4
[6] = tested on: HepG2; experiment: Induction of endoplasmic reticulum stress in human HepG2 cells assessed as upregulation of GRP78 expression at 0.15 uM after 4 to 8 hrs in absence of light by Western blot method; assay type: cell-based; conditions: hepg2, 0.15 µM
In short: (§5)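 HepG2 cells in 60 mm dishes treated with 150 nM in RPMI 1640, with or without illumination (λ > 610 nm). Lysed in RIPA buffer at 2, 4, 6 and 8 h after PDT. Equal protein run on 10% polyacrylamide gels and transferred to PVDF. Blocked in 5% nonfat milk, probed for GRP78, CHOP and actin, with HRP chemiluminescent detection. Control cells were illuminated without compound.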

[7] = Drug uptake in endoplasmic reticulum of human HeLa cells at 2 uM after 2 hrs by ER-tracker green-based confocal microscopic method; assay type: ADME, subcellular; in short: as §2
[8] = Drug uptake in lysosome of human HeLa cells at 2 uM after 2 hrs by […]-based confocal microscopic method; assay type: ADME, subcellular
[9] = tested on: HepG2; experiment: Induction of endoplasmic reticulum stress in human HepG2 cells assessed as upregulation of CHOP expression at 0.15 uM after 4 to 8 hrs in absence of light by Western blot method; assay type: cell-based; conditions: hepg2, 0.15 µM; in short: as §5
[10] = tested on: HeLa; experiment: Induction of apoptosis in human HeLa cells at 2 uM preincubated in dark for 2 hrs followed by two photon irradiation for 10 mins measured after 3 hrs by propidium iodide staining-based laser scanning microscopic method; assay type: functional, cell-based; in short: as §4
[11] = Drug uptake in mitochondria of human HepG2 cells at 2 uM after 2 hrs by Mito-tracker green-based confocal microscopic method; assay type: ADME; conditions: hepg2, 2 h; in short: as §2
[12] = tested on: HepG2; experiment: Induction of endoplasmic reticulum stress in human HepG2 cells assessed as upregulation of GRP78 expression at 0.15 uM after 4 to 8 hrs in presence of light by Western blot method; assay type: functional, cell-based; in short: as §5
[13] = Stability of the compound in PBS at 2 uM measured over 25 mins in presence of illumination by halogen lamp; assay type: physicochemical; conditions: buffer
[14] = tested on: HepG2; experiment: Induction of reactive oxygen species generation in human HepG2 cells at 0.05 to 0.8 uM after 2 hrs in presence of light by H2DCFDA probe-based fluorescence assay; assay type: functional, cell-based
In short: (§6)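 HepG2 cells in 96-well plates incubated 2 h with 0.05–0.8 μM in RPMI 1640, washed, then loaded with H2DCFDA (10 μM in HBSS) for 30 min at 37 °C in dark. Washed, re-fed with HBSS, then irradiated (λ > 610 nm) or left dark. Fluorescence read at 485/535 nm. Mean with SEM of three independent experiments.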

[15] = Drug uptake in endoplasmic reticulum of human HepG2 cells at 2 uM after 2 hrs by ER-tracker green-based confocal microscopic method; assay type: ADME, subcellular; conditions: hepg2, 2 h; in short: as §2
[16] = tested on: HepG2; experiment: Increase in intracellular calcium levels in human HepG2 cells at 0.05 to 0.8 uM after 2 hrs in presence of light by fluo-3 AM dye-based fluorescence assay relative to control; assay type: functional
In short: (§7)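 HepG2 cells in 96-well plates given 0.05–0.8 μM in RPMI 1640 for 2 h, with or without illumination (λ > 610 nm). Afterwards washed, loaded with Fluo-3 AM (2.5 μM in HBSS) for 1 h at 37 °C in dark. Washed, re-fed with HBSS, fluorescence read at 485/535 nm. Mean with SEM of three independent experiments.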

[17] = tested on: HepG2; experiment: Ratio of compound activity for induction of reactive oxygen species generation in human HepG2 cells at 0.8 uM in presence of light to in absence of light; assay type: toxicity, cell-based; conditions: hepg2, 0.8 µM; in short: as §6
[18] = Induction of singlet oxygen generation in PBS assessed as increase in decay of DPBF at 2 uM by spectroscopic method; assay type: functional
[19] = Drug uptake in human HeLa cells at 2 uM incubated for 2 hrs upon two-photon excitation by confocal microscopic method; assay type: ADME, cell-based
In short: (§8)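 HeLa cells (about 1.2 × 10^5) grown overnight on glass-bottom dishes, then treated with 2 μM in medium containing 0.125% v/v DMF and 0.025% v/v Tween 80 for 2 h. Rinsed with PBS and imaged by laser scanning microscopy with 633 nm (one-photon) or 800 nm (two-photon) excitation.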

[20] = Drug uptake in human HeLa cells at 2 uM incubated for 2 hrs upon one-photon excitation by confocal microscopic method; assay type: ADME, cell-based; in short: as §8
[21] = tested on: HepG2; experiment: Induction of reactive oxygen species generation in human HepG2 cells at 0.05 to 0.8 uM after 2 hrs in absence of light by H2DCFDA probe-based fluorescence assay; assay type: cell-based; conditions: hepg2, 2 h; in short: as §6
[22] = tested on: HepG2; experiment: Induction of endoplasmic reticulum stress in human HepG2 cells assessed as upregulation of CHOP expression at 0.15 uM after 4 to 8 hrs in presence of light by Western blot method; assay type: functional, cell-based; in short: as §5
[23] = Drug uptake in human HepG2 cells at 2 uM after 2 hrs by flow cytometric method; assay type: ADME, cell-based; conditions: hepg2, 2 h; in short: as §1
[24] = tested on: HepG2; experiment: Photocytotoxicity against human HepG2 cells assessed as decrease in cell viability preincubated in dark for 2 hrs followed by illumination by halogen lamp for 20 mins by MTT assay; assay type: functional, cell-based
In short: (§9)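 Cells seeded at 2 × 10^5 cells mL−1 in 96-well plates 24 h before; 2 h dark incubation with compound (0.0125–0.4 μM or 0.5–8 μM), PBS wash, re-feed. Then 300 W halogen lamp with red filter (λ > 610 nm), 40 mW cm−2, 20 min at r.t. (48 J cm−2). MTT read-out at 490 nm. IC50 = concentration killing 50% of cells. Three independent experiments, quadruplicate.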

[25] = Dark toxicity against human HeLa cells assessed as decrease in cell viability at 0.0125 to 0.4 uM incubated for 2 hrs by MTT assay; assay type: cell-based; in short: as §3
[26] = Induction of singlet oxygen generation in DMF assessed as increase in decay of DPBF at 1 uM by spectroscopic method
[27] = Drug uptake in lysosome of human HepG2 cells at 2 uM after 2 hrs by […]-based confocal microscopic method; assay type: ADME, subcellular; conditions: hepg2, 2 h
[28] = tested on: HeLa; experiment: Photocytotoxicity against human HeLa cells assessed as decrease in cell viability preincubated in dark for 2 hrs followed by illumination by halogen lamp for 20 mins by MTT assay; assay type: functional, cell-based; in short: as §9
[29] = tested on: HepG2; experiment: Increase in intracellular calcium levels in human HepG2 cells at 0.05 to 0.8 uM after 2 hrs in absence of light by fluo-3 AM dye-based fluorescence assay; assay type: ADME, cell-based; conditions: hepg2, 2 h; in short: as §7
[30] = tested on: HepG2; experiment: Photocytotoxicity against human HepG2 cells assessed as decrease in cell viability at 0.19 uM preincubated in dark for 2 hrs followed by illumination by halogen lamp for 20 mins by MTT assay relative to control; assay type: functional
In short: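 Light-dose study: HepG2 cells given 0.19 μM for 2 h, washed twice with PBS, re-fed, then illuminated with halogen lamp (λ > 610 nm, 40 mW cm−2) for 10, 15, 20 or 25 min. Viability by MTT (4 h, 37 °C), DMSO, absorbance at 490 nm.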

[31] = Drug uptake in lysosome of human HepG2 cells at 4 uM after 4 hrs by […]-based confocal microscopic method; assay type: ADME, subcellular; conditions: hepg2, 4 h
[32] = Drug uptake in endoplasmic reticulum of human HepG2 cells at 4 uM after 4 hrs by ER-tracker green-based confocal microscopic method; assay type: ADME, subcellular; conditions: hepg2, 4 h; in short: as §2
[33] = Drug uptake in mitochondria of human HepG2 cells at 4 uM after 4 hrs by Mito-tracker green-based confocal microscopic method; assay type: ADME; conditions: hepg2, 4 h; in short: as §2
[34] = Drug uptake in endoplasmic reticulum of human HeLa cells at 4 uM after 4 hrs by ER-tracker green-based confocal microscopic method; assay type: ADME, subcellular; in short: as §2
[35] = Drug uptake in mitochondria of human HeLa cells at 4 uM after 4 hrs by Mito-tracker green-based confocal microscopic method; assay type: ADME; in short: as §2
[36] = Drug uptake in lysosome of human HeLa cells at 4 uM after 4 hrs by […]-based confocal microscopic method; assay type: ADME, subcellular

COCCOCCOCCOc1ccc(/C=C/C2=[N+]3C(=C(c4ccc(OCC(=O)NCCc5ccc(S(=O)(=O)NC(=O)NC6CCCCC6)cc5)cc4)c4c(C)c(Br)c(/C=C/c5ccc(OCCOCCOCCOC)cc5)n4[B-]3(F)F)C(C)=C2Br)cc1
Drug uptake [1]: Active | Drug uptake [2]: Not Active | Activity [3]: Non-Toxic | Activity [4]: Active | Activity [5]: Non-Toxic | Activity [6]: Non-Toxic | Drug uptake [7]: Active | Drug uptake [8]: Not Active | Activity [9]: Non-Toxic | Activity [10]: Active | Drug uptake [11]: Not Active | Activity [12]: Active | Stability [13]: Stable | Activity [14]: Dose-dependent effect | Drug uptake [15]: Active | fold change (FC) [16]: 3.5 | Ratio [17]: 9 | Activity [18]: Active | Drug uptake [19]: Active | Drug uptake [20]: Active | Activity [21]: Non-Toxic | Activity [22]: Active | Drug uptake [23]: Active | IC50 [24]: 160 nM | Activity [25]: Non-Toxic | Activity [26]: Active | Drug uptake [27]: Not Active | IC50 [28]: 90 nM | Activity [29]: Non-Toxic | Activity [30]: 50%

CCOC(=O)COc1ccc(C2=C3C(C)=C(Br)C(/C=C/c4ccc5c(c4)c4ccccc4n5CCOCCOCCOC)=[N+]3[B-](F)(F)n3c(/C=C/c4ccc5c(c4)c4ccccc4n5CCOCCOCCOC)c(Br)c(C)c32)cc1
Drug uptake [31]: Not Active | Drug uptake [32]: Not Active | Drug uptake [33]: Not Active | Drug uptake [34]: Not Active | Drug uptake [35]: Not Active | Drug uptake [36]: Not Active

Source: ChEMBL document CHEMBL4177771, “Endoplasmic Reticulum-Localized Two-Photon-Absorbing Boron Dipyrromethenes as Advanced Photosensitizers for Photodynamic Therapy” (J Med Chem, 2018)
